{"source": "paper PMC3276733", "about": "(Journal of Medicinal Chemistry, 2012)", "key": {"[1]": {"test_system": "tadpoles", "conditions": "cited from earlier work"}, "[2]": {"target": "rat α1β2γ2L GABAA receptors expressed in Xenopus laevis oocytes (Rattus norvegicus, UniProt P62813)", "type": "cell-based", "conditions": "2 μM GABA, compound up to 10 μM", "outline": "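Rat α1, β2, γ2L cRNA (equal parts, 20-40 ng total) injected into defolliculated stage V-VI oocytes, which were held at 18 °C in supplemented ND96 (pH 7.4) and recorded 2-5 days later. Two-electrode voltage clamp at −70 mV. Response was the current ratio with/without compound, against 2 μM GABA. Direct gating: 10 μM compound without GABA, as a ratio to the 2 μM GABA current. ≥4 oocytes; SEM.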"}, "[3]": {"target": "α1(Q241L)β2γ2L GABAA receptors (Rattus norvegicus, UniProt P62813, Q268L)", "test": "Potentiation of GABA currents in oocytes expressing the steroid-insensitive α1", "type": "cell-based", "conditions": "GABA 2 TM, −70 mV, 4 WT and 4 mutant oocytes"}, "[4]": {"test_system": "tadpoles", "test": "Tadpole loss of righting reflex", "type": "in vivo", "conditions": "loss of swimming reflex; None = all tadpoles had a swimming response at 10 μM"}, "[5]": {"conditions": "read-out: tadpole LRR EC50, loss of righting reflex, literature values ref 14"}}, "note": "Like-named read-outs stand apart in the source and are kept apart here."}
{"smiles": "C[C@@]12CC[C@H](O)C[C@H]1CC[C@@H]1[C@@H]2CC[C@@]2(C)C(=O)CC[C@@H]12", "note": "(single isomer, unassigned) [compound ent-2, ent-androsterone]", "values": [{"measurement": "EC50", "setting": "[1]; [5]", "value": "1.42 ± 0.18", "unit": "µM"}]}
{"smiles": "C[C@@]12CC[C@H](O)C[C@H]1CC[C@@H]1[C@@H]2[C@H](OCc2ccccc2)C[C@@]2(C)C(=O)CC[C@@H]12", "note": "(single isomer, unassigned) [compound ent-4, (3β,5β,8α,9β,10α,11α,13α,14β)-11-Benzyloxy-3-hydroxyandrostan-17-one]", "values": [{"measurement": "effect on GABA-mediated currents", "setting": "[2]", "value": "weakly inhibit"}]}
{"smiles": "C[C@@]12CC[C@H](O)C[C@H]1C[C@@H](OCc1ccccc1)[C@@H]1[C@@H]2CC[C@@]2(C)C(=O)CC[C@@H]12", "note": "(single isomer, unassigned) [compound ent-6, (3β,5β,7α,8α,9β,10α,13α,14β)-7-Benzyloxy-3-hydroxyandrostan-17-one]", "values": [{"measurement": "effect of the α1 Q241L mutation on potentiation of GABA currents", "setting": "[3]; compound 1 TM", "value": "abolishes, completely or nearly completely"}]}
{"smiles": "C[C@@]12CC[C@H](O)C[C@H]1C[C@@H](OCc1ccccc1)[C@@H]1[C@@H]2CC[C@]2(C)[C@H]1CC[C@]21CO1", "note": "(single isomer, unassigned) [compound ent-7, (3β,5β,7α,8α,9β,10α,13α,14β,17α)-Spiro[7-Benzyoxyandrostane-17,2′-oxiran]-3-ol]", "values": [{"measurement": "effect of the α1 Q241L mutation on potentiation of GABA currents", "setting": "[3]; compound 0.5 TM", "value": "abolishes, completely or nearly completely"}]}
{"smiles": "C[C@@]12CC[C@H](O)C[C@H]1CC[C@@H]1[C@@H]2CC[C@]2(C)[C@H]1CC[C@]21CO1", "note": "(single isomer, unassigned) [ent-3]", "values": [{"measurement": "EC50", "setting": "[1]; [5]", "value": "1.08 ± 0.01", "unit": "µM"}]}
{"smiles": "CC(=O)[C@H]1CC[C@H]2[C@@H]3CC[C@H]4C[C@H](O)CC[C@]4(C)[C@H]3CC[C@]12C", "note": "[compound 1, allopregnanolone]", "values": [{"measurement": "EC50", "setting": "[1]; read-out: Tadpole LSR EC50, loss of swimming reflex, literature values ref 27", "value": "5.5 ± 0.5", "unit": "µM"}, {"measurement": "EC50", "setting": "[1]; read-out: tadpole LRR EC50, loss of righting reflex, literature values ref 27", "value": "0.42 ± 0.04", "unit": "µM"}, {"measurement": "effect of the α1 Q241L mutation on potentiation of GABA currents", "setting": "[3]; compound 0.5 TM", "value": "eliminates the potentiation"}]}
{"smiles": "C[C@]12CC[C@@H](O)C[C@@H]1CC[C@@H]1[C@@H]2CC[C@]2(C)C(=O)CC[C@@H]12", "note": "[compound 2, androsterone]", "values": [{"measurement": "EC50", "setting": "[1]; [5]", "value": "3.38 ± 0.9", "unit": "µM"}]}
{"smiles": "C[C@]12CC[C@@H](O)C[C@@H]1CC[C@@H]1[C@@H]2CC[C@@]2(C)[C@H]1CC[C@@]21CO1", "note": "[compound 3]", "values": [{"measurement": "EC50", "setting": "[1]; [5]", "value": "1.35 ± 0.01", "unit": "µM"}]}
{"smiles": "C[C@]12CC[C@@H](O)C[C@@H]1CC[C@@H]1[C@@H]2[C@@H](OCc2ccccc2)C[C@]2(C)C(=O)CC[C@@H]12", "note": "[compound 4, (3α,5α,11β)-11-Benzyloxy-3-hydroxyandrostan-17-one]", "values": [{"measurement": "effect of the α1 Q241L mutation on potentiation of GABA currents", "setting": "[3]; compound 1 TM", "value": "abolishes, completely or nearly completely"}]}
{"smiles": "C[C@]12CC[C@@H](O)C[C@@H]1CC[C@@H]1[C@@H]2[C@@H](OCc2ccccc2)C[C@@]2(C)[C@H]1CC[C@@]21CO1", "note": "[compound 5, (3α,5α,11β,17β)-Spiro[11-benzyloxyandrostane-17,2′-oxiran]-3-ol]", "values": [{"measurement": "effect of the α1 Q241L mutation on potentiation of GABA currents", "setting": "[3]; compound 0.5 TM", "value": "abolishes, completely or nearly completely"}]}
{"smiles": "C[C@]12CC[C@@H](O)C[C@@H]1C[C@H](OCc1ccccc1)[C@@H]1[C@@H]2CC[C@]2(C)C(=O)CC[C@@H]12", "note": "[compound 6, (3α,5α,7β)-7-Benzyloxy-3-hydroxyandrostan-17-one]", "values": [{"measurement": "Tadpole LSR EC50", "setting": "[4]", "value": "None^e"}, {"measurement": "effect on GABA-mediated currents", "setting": "[2]", "value": "weakly inhibit"}]}
{"smiles": "C[C@]12CC[C@@H](O)C[C@@H]1C[C@H](OCc1ccccc1)[C@@H]1[C@@H]2CC[C@@]2(C)[C@H]1CC[C@@]21CO1", "note": "[compound 7, (3α,5α,7β,17β)-Spiro-[7-Benzyloxyandrostane-17,2′-oxiran]-3-ol]", "values": [{"measurement": "effect on GABA-mediated currents", "setting": "[2]", "value": "weakly inhibit"}]}
